# Myeloid diff 2: promotes myeloid progenitor differentiation; ER-HoxA9 myeloid progenitors, lysozyme-GFP differentiation, flow cytometry; calls only at 10 µM; actives 1% (n = 360,000); AID 624256;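 active means normalized GFP-positive differentiation at or above the plate's own cutoff, the solvent-only control mean plus 3 SD; inconclusive means no clear call, values can overlap the other calls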;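 further: cells exposed to compound for four days before flow analysis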
# Platelet DG rel: platelet dense granule release activity; human platelet-rich plasma, SFLLRN dense granule ATP release, luminescence; inhibition, %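 (compounds screened at 7.5 µM in platelet-rich plasma)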; actives 0.22% (n = 300,000); AID 1663;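 active means mean replicate score, as percent of positive control, at or above 50; inconclusive means mean below 50 but at least one replicate at or above 50; inactive means mean and every replicate below 50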
# VLA-4 inh: inhibition in a human VLA-4 binding assay. P13612. VLA-4 expressing cells, ligand binding flow cytometry. inhibition, % (about 7 µM as worked out from the volumes in the protocol). actives 0.2% (n = 330,000). AID 2557; in the data active means inhibition above about 50%
# Target sequence (P13612 whole entry, looked up): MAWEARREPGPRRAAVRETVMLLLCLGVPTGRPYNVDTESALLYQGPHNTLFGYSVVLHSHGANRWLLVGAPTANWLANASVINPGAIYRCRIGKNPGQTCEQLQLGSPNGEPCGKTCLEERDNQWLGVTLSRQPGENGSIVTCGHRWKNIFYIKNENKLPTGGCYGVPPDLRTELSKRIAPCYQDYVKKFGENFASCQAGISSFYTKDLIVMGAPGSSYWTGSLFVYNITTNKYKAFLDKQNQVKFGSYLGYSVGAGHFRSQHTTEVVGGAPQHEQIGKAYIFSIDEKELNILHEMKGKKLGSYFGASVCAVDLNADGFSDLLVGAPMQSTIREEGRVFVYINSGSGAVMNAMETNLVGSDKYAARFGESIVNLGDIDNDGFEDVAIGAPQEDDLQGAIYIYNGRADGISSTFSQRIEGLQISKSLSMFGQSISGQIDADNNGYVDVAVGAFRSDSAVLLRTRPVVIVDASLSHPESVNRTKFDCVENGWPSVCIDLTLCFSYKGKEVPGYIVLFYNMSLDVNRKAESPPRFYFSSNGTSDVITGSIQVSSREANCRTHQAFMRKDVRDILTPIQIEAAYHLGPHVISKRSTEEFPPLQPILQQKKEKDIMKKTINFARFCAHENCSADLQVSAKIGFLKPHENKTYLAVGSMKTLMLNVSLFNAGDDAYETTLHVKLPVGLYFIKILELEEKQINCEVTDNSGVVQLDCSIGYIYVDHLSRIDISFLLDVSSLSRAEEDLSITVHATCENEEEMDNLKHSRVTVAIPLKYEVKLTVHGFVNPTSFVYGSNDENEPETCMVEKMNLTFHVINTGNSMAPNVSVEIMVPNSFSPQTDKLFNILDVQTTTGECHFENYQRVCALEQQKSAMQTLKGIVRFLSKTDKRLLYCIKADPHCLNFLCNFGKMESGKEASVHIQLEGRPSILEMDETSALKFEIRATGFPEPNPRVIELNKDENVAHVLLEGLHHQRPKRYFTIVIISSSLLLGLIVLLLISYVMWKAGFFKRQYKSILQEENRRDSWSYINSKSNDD
# SENP1 FRET inh: SENP1 (human) catalytic domain inhibition; inhibition, % at 10 µM; AID 624204; recombinant SENP1 catalytic domain, CyPet-SUMO1-YPet FRET cleavage; actives 0.21% (n = 360,000); Q9P0U3;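 active means inhibition at least 30% at 10 µM, raw YFP signal under a set limit, fluorescence ratio 0.5 to 1.5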;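 further: 0% = enzyme with DMSO and 100% = no enzyme wells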
#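 Test system: recombinant human SENP1 catalytic domain, His6-tagged / Medium: pH 8 Tris buffer with EDTA, NaCl, BME, BSA, NP40, catalase / Also added: SUMO1 FRET substrate flanked by Cypet and Ypet, 25 nM / Times: 50 min reaction at room temperature / Signal: FRET, CFP and YFP emission / Control set: no-enzyme low control and enzyme-plus-DMSO high control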
# * = called active by the depositor; i = inactive; ? = inconclusive; · = not tested or not shown; + = active, no number. Rows were chosen to be rich in hits. Some 1.5% of all compounds tested hit in one or more screens of this group.
SMILES,Myeloid diff 2,Platelet DG rel,VLA-4 inh,SENP1 FRET inh
CC(C)(CNC(=O)Cc1ccc(Cl)cc1Cl)N1CCCCC1,i,-1,12,-10
Cc1ccsc1C(=O)N/N=C/c1ccc2c(c1)OCO2,i,66*,-4,1
Cc1[nH]cnc1C(=O)N/N=C/c1c(Cl)cccc1Cl,i,72*,-4,0
CN(C)CCCNC(=O)/C(=C/c1ccc(-c2ccc([N+](=O)[O-])cc2)o1)NC(=O)c1ccccc1,+,5,-131,-28
C=CCNC(=S)/N=c1/ccccn1CCC,+,-8,18,-1
O=C(Nc1ccc(F)cc1)C1CCN(S(=O)(=O)c2cccc3nonc23)CC1,i,-2,-13,10
CCOC(=O)/C(=C/c1ccc(OC(F)F)cc1)C1=Nn2c(nnc2-c2ccc(Cl)cc2)SC1,i,·,·,0
CN1CCN(c2ccc(NC(=O)CSc3nnnn3-c3ccccc3Cl)cc2)CC1,i,-22,8,0
Cc1ccc(S(=O)(=O)N(C)C[C@H]2Oc3ccc(NC(=O)C4CCCCC4)cc3C(=O)N([C@H](C)CO)C[C@H]2C)cc1,i,·,-10,0
COc1cc(C(=O)Nc2cccc(S(=O)(=O)N3CCCC3)c2)cc(OC)c1C,?,-2,-2,-4
O=c1c(Cl)c2oc3ccccc3nc-2c2ccccc12,+,-1,i,64
O=C(NC1CCCC1)C(c1cccnc1)N(C(=O)c1csnn1)c1ccccc1 (stereo not given),i,0,15,4
COc1ccc(NC(=O)c2cc(-c3cc(F)ccc3OCC3CCCO3)n[nH]2)cc1OC (stereo not given),i,·,·,-2
Oc1c(N=Nc2ccccc2)sc2ccccc12,i,56*,-9,-16
O=C1c2cccnc2-c2ncccc21,i,-2,-16,-2
CN(C)Cc1ccccc1CNC(=O)c1cccc(S(=O)(=O)Nc2ccc3c(c2)OCO3)c1,i,·,·,-3
CC(=O)c1ccc2cccc3c2c1N=CN3C,+,8,i,-30
CCC(=O)N1CCC1(C)C(=O)Nc1cc(OC)ccc1OC (stereo not given),i,·,·,0
CC(NC(=O)C1CCCN1S(=O)(=O)c1cccc2cccnc12)c1ccccc1 (stereo not given),i,-3,1,1
N#Cc1sc2nc(C3CC3)cc(-c3ccccc3)c2c1N,i,0,-13,-28
CCC(CC)C(=O)N(C)c1c(C)nc2c(OCc3cccc(Cl)c3)cccn12,i,·,·,0
CCc1ccc2[nH]c(=O)c(CN(Cc3ccco3)S(=O)(=O)c3ccc4c(c3)OCCO4)cc2c1,i,7,1,1
COc1ccc(-c2cc3ccc(O)cc3oc2=O)cc1OC,i,71*,16,-22
COc1ccc(SCC(O)Cn2c3ccccc3c3ccccc32)c(OC)c1 (stereo not given),+,·,·,3
CCN(CC)C(=O)CSc1nc2ccccc2c(=O)n1CC,i,3,8,2
SMILES,Myeloid diff 2,Platelet DG rel,VLA-4 inh,SENP1 FRET inh
COc1ccc(-c2ccc(C(=O)Nc3ccc(Cl)cc3)c3occc23)c(C)c1,i,·,·,2
COC(=O)[C@]1(Cc2ccccc2)N[C@H](CN(C)S(=O)(=O)c2ccc(C)cc2)[C@@H]2C(=O)N(Cc3ccccc3)C(=O)[C@@H]21,i,·,-5,1
CCc1cccc2cc3c(N)c(C(=O)Nc4ccc(S(=O)(=O)N5CCCC5)cc4)sc3nc12,+,-3,i,-26
CC(=O)NC(Cc1cccc(F)c1)C(=O)NC1CCN(c2ncccc2[N+](=O)[O-])CC1 (stereo not given),i,-1,57*,0
CCOC(CCn1c(SCc2cccc([N+](=O)[O-])c2)nc2ccccc2c1=O)OCC,+,-3,-19,3
O=C1S/C(=C/c2ccc(N3CCOCC3)o2)C(=O)N1Cc1c(F)cccc1Cl,+,4,i,-27
CC(C)N1CCc2c(sc(NC(=O)c3ccc(S(=O)(=O)N4CCc5ccccc54)cc3)c2C(N)=O)C1,+,-1,-24,-32
Cc1cc(-c2ccc(C(C)C)c(S(=O)(=O)Nc3ccccn3)c2)on1,i,-9,-2,-5
CCOC(=O)c1ccc(NC(=O)CCNC(=O)c2ccc([N+](=O)[O-])cc2)cc1,i,12,-8,5
COc1ccc(N(CC(=O)N2CCc3ccccc3C2)S(C)(=O)=O)cc1Cl,i,0,9,-1
COc1cc(/C=N/NC(N)=O)c(Br)cc1OCC(=O)Nc1ccccc1C,i,80*,1,0
CCCCCc1cc(=O)oc2c(C(CCN3CCCCC3)c3ccc4c(c3)OCO4)c(OC)cc(OC)c12 (stereo not given),+,0,3,-2
CNCCCCOc1ccc(C(C)(C)C)cc1Cl,i,6,6,2
Cc1ccc(S(=O)(=O)NCCC(=O)NC2CCCCCC2)cc1C,i,·,-1,0
CCN(CC)c1nc(C=Cc2ccc(N(C)C)cc2)c2nccnc2n1,+,·,·,33
O=C(COc1ccccc1)N=C1SC2CS(=O)(=O)CC2N1c1ccc(F)cc1 (stereo not given),i,3,-8,0
CC(=O)c1cccc(CN(C)CC2CCCN(CCc3ccccc3C)C2)c1 (stereo not given),i,-7,-12,1
O=C(N/N=C/c1cc2c(cc1Br)OCO2)c1c[nH]c2ccccc12,i,-11,50*,3
COc1ccc(-c2c(C#Cc3ccsc3)c3cc(-c4ccc5[nH]ccc5c4)ccc3n2C)cc1,+,·,5,-4
O=C(NCCc1ccc(Cl)cc1)C1COc2ccccc2O1 (stereo not given),i,-5,-3,-1
O=S(=O)(c1ccccc1)N1N=C(c2ccc(Cl)cc2)CC1c1ccco1 (stereo not given),i,·,·,-4
CC(=O)N1c2ccccc2N(Cc2ccc(C)cc2C)C(=O)C1(C)C,+,2,-66,0
COc1ccc(N/C=C/C(=O)c2ccccc2)cc1,i,56*,6,-39
CCn1c2ccccc2c2cc(NC(=O)c3cc(OC)c(OC)c(OC)c3)ccc21,i,-8,11,2
COc1cc(N/N=C/c2ccc(N(C)C)cc2)ncn1,i,57*,-4,-10
CNC(=S)Nc1cccc(S(=O)(=O)NC2=NCCC2)c1,i,5,-5,2
O=C1CN(C(=O)COC(=O)c2c(F)cccc2Cl)c2ccccc2N1,i,·,-8,-10
Cc1ccc(S(=O)(=O)c2ccc([N+](=O)[O-])o2)cc1,?,·,·,0
Cc1cccc2cc3c(N)c(C(=O)Nc4ccc(N5CCOCC5)cc4)sc3nc12,i,-3,15,65*
COn1c(=O)c(-c2cccs2)[n+]([O-])c2ccccc21,i,-3,-28,-20
